MrgX1 ag = agonists of human MrgX1 receptor, primary screen, HEK293 cells, Fluo-4 calcium flux; Mas-related G-protein coupled receptor member X1 (Homo sapiens), Q96LB2; Fluo-4 calcium fluorescence, agonist mode; stronger effect = higher value; B-score at 10 µM; 0.44% of 310,000 active; AID 588627, 2011;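 active means calcium response B-score plate-corrected fluorescence ratio at least 3 library SD, with starting fluorescence B-score inside 5 SD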
Target sequence (Q96LB2 whole entry, looked up): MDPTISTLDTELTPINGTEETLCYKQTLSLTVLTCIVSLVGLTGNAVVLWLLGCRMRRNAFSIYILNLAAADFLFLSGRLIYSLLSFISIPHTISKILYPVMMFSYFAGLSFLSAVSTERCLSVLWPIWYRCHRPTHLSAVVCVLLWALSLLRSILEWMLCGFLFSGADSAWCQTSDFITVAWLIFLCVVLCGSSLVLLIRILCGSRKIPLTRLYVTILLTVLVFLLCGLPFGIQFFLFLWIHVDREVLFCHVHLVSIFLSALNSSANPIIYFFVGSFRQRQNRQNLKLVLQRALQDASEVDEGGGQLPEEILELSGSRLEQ
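Material: HEK293 cells stably expressing human MrgX1 receptor | Quantity: 15,000 cells per well | Times: Cells plated overnight, dye loaded 0.5 h 37 °C, 0.5 h room temperature | Measured by: Kinetic Fluo-4 NW fluorescence of intracellular calcium | Control set: Positive and negative controls per plate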
MrgX1 antagonist = antagonists of human MrgX1 receptor, primary screen, HEK293 cells, Fluo-4 calcium flux; 1.3% of 310,000 active; B-score at 10 µM; Mas-related G-protein coupled receptor member X1 (Homo sapiens), Q96LB2; BAM8-22 antagonism; stronger effect = lower value; AID 588676, 2011;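 active means calcium-response B-score plate-corrected more than 3 library SD below zero, starting fluorescence within 5 deviations, no agonist response on first addition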;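 further: peak minus trough fluorescence over baseline after final BAM8-22 challenge near maximal dose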
RGS4 pot = RGS4 potentiators or activators, primary screen, cell-based, HEK293 M3R inducible RGS4, calcium flux; B-score at 10 µM; carbachol calcium flux Fluo4; stronger effect = lower value; 0.92% of 310,000 active; AID 463111, 2010;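 active means B-score of the integrated calcium signal more than 4 SD below the library mean, with starting fluorescence not abnormally high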;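 further: negative B-score means reduced calcium response which marks RGS4 activation or potentiation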
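Reagent: ECmax carbachol challenge; Test system: M3R-expressing HEK293 line, RGS4 induced by doxycycline; Schedule: overnight RGS4 induction, 30 min dye load 37 °C, 20 min compound RT; Detection: calcium dye Fluo4 fluorescence; Read-out: Agonist-evoked peak-minus-minimum fluorescence over baseline, integrated ratio, B score.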
RGS4 inh = RGS4 inhibitors, primary screen, cell-based, HEK293 M3R inducible RGS4, calcium flux; Regulator of G-protein signaling 4 (Homo sapiens), P49798; Fluo-4 calcium flux; stronger effect = higher value; triggered by carbachol at its EC20; B-score at 10 µM; 0.45% of 310,000 active;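 active means B-score, a plate-corrected calcium signal, over three deviations above library mean, with baseline fluorescence within five deviations of library mean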;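 further: RGS4 expression induced by doxycycline in cells with stable M3 receptor; B-score is computed from the integrated fluorescence ratio over baseline after carbachol; higher B-score means a larger calcium signal and so more RGS4 inhibition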
Target sequence (P49798 whole entry, looked up): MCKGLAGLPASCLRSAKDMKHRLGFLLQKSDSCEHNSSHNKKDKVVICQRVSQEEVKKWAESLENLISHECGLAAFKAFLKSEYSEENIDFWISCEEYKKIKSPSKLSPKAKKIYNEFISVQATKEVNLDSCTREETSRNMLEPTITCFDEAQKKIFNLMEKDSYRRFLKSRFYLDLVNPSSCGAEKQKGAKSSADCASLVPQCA
MrgX1 allo act = positive allosteric modulators of MrgX1, primary screen, HEK293 cells, Fluo-4 calcium flux. FDSS; stronger effect = higher value. 0.63% of 310,000 active. Mas-related G-protein coupled receptor member X1 (Homo sapiens), Q96LB2. B-score at 10 µM. AID 588675, 2011;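 active means plate-corrected calcium response at least 3 library SD above typical, normal starting fluorescence, not activating the receptor alone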;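 further: compound read alongside a low EC10 to EC30 dose of BAM8-22 agonist; peak minus trough fluorescence over baseline measured at the second addition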
MrgX1 antag conf = MrgX1 receptor antagonists, duplicate retest, confirmation, HEK293 cells, Fluo-4 calcium flux; BAM8-22 calcium flux; stronger effect = lower value; 19% of 2,300 active; shares compounds with MrgX1 antagonist; remaining BAM8-22 calcium response % of control (stronger effect = lower value), % at 10 µM;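 active means remaining agonist calcium response no higher than 100% minus 3 SD of agonist-only control wells, with starting fluorescence near control levels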;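 further: agonist BAM8-22 given at a near maximal EC90 to ECmax level; peak minus minimum fluorescence divided by baseline after agonist addition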
HEK293 Ca flux = nonspecific calcium signal in parental HEK293, confirmation, counter-screen for MrgX1 antagonist project, parental HEK293 cells, Fluo-4 calcium flux; shares compounds with MrgX1 antagonist; Fluo-4 calcium fluorescence, FDSS; fluorescence ratio F(max-min)/F0 at 10 µM; 2% of 4,000 active; AID 624111, 2012;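 active means duplicate-averaged calcium fluorescence ratio at least three times the standard deviation of buffer wells, a nonspecific response in parental cells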
HEK293 Ca counter = calcium response in parental HEK293 cells, primary screen, counter-screen for MrgX1 allosteric activator project, cell-based, Fluo-4 calcium flux, duplicate; shares compounds with MrgX1 antagonist; Fluo-4 fluorescence ratio; stronger effect = higher value; fluorescence ratio F(max-min)/F0 at 10 µM; 0.4% of 4,000 active;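 active means calcium fluorescence ratio, averaged over duplicates, at least 3 SD of the buffer-well ratio, meaning a nonspecific response in receptor-free cells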;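 further: untransfected parental HEK293 lacking MrgX1 used as counterscreen for MrgX1 allosteric activators; fluorescence change taken during the second addition on a kinetic imager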
HEK293 Ca cntr2 = calcium response in parental HEK293 cells, primary screen, counter-screen for MrgX1 agonist project, cell-based, Fluo-4 calcium flux, duplicate, agonist mode; Fluo-4 calcium fluorescence (FDSS); stronger effect = higher value; 8.7% of 4,000 active; shares compounds with MrgX1 antagonist; AID 624115, 2012; fluorescence ratio F(max-min)/F0 at 10 µM;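 active means calcium fluorescence ratio at least three times the spread of buffer wells, meaning a non-specific response in parental cells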
* = called active by the depositor; i = inactive; . = no result given. Only some compounds are listed: those with a hit (about 3.5% of all), similar ones and a draw of the others.

SMILES	MrgX1 ag	MrgX1 antagonist	RGS4 pot	RGS4 inh	MrgX1 allo act	MrgX1 antag conf	HEK293 Ca flux	HEK293 Ca counter	HEK293 Ca cntr2
Cc1cccc(C)c1NC(=O)NC1CC2CCC(C1)N2Cc1cccs1 (stereo not given)	i	-7.51*	i	i	i	i	i	i	i
CC(NC(=O)CN1CCCC1)C12CC3CC(CC(C3)C1)C2 (stereo not given)	i	i	i	i	i	.	.	.	.
CC(C)(C)c1ccc(OCC(=O)NNC(=O)CCc2ccccc2)cc1	i	i	i	i	i	.	.	.	.
CN(C)C/C=C(\c1ccc(Br)cc1)c1cccnc1	i	-4.92*	.	.	i	i	i	i	i
O=C(Nc1ccc(S(=O)(=O)Nc2ccccc2)cc1)c1ccc(CN2CCOCC2)cc1	i	-4.55*	i	i	i	78.9%*	i	i	i
CC1Cc2cc(-c3csc(NC(=O)Cc4cccs4)n3)ccc2N1S(C)(=O)=O (stereo not given)	i	-4.76*	i	i	i	50.4%*	i	i	i
C/C(=N/NC(=O)c1nnn(-c2nonc2N)c1COc1ccccc1)c1ccccc1	i	i	i	i	i	.	.	.	.
CCCn1c(SCC(N)=O)nc2c(c1=O)C1(CCCC1)Cc1ccccc1-2	i	i	i	i	i	.	.	.	.
CC(=O)c1cccc(Nc2nc(-c3sc(C)nc3C)cs2)c1	i	i	i	i	i	.	.	.	.
O=C(NCc1ccccc1)C1COc2ccccc2O1 (stereo not given)	i	i	i	i	i	.	.	.	.
CC1=CCC2C(=O)N(c3ccc(OC(=O)c4ccco4)cc3)C(=O)C2C1 (stereo not given)	i	i	i	i	i	.	.	.	.
O=C(O)CSc1nnc(CNc2cccc(C(F)(F)F)c2)n1Cc1ccco1	i	-7.36*	i	i	i	78.9%*	i	i	i
COc1ccccc1/C=C/C=N/n1c(-c2ccccn2)n[nH]c1=S	i	i	i	i	i	.	.	.	.
Cc1ccc(S(C)(=O)=NS(=O)(=O)c2cccc3nsnc23)cc1 (stereo not given)	i	i	i	i	i	.	.	.	.
CCOC(=O)N1CCN(C(=O)/C(=C/c2cccs2)NC(=O)c2ccc(OC)c(OC)c2)CC1	i	i	i	i	i	.	.	.	.
CCOc1ccc(C(=O)/C=C/Nc2ccc(S(=O)(=O)Nc3onc(C)c3C)cc2)cc1	i	i	i	i	i	.	.	.	.
Brc1ccsc1-c1csc(-c2ccncc2)n1	i	i	i	i	i	.	.	.	.
O=C(CCc1nc(-c2cccs2)no1)Nc1cnc2ccccc2c1	i	-5.56*	i	i	i	83.9%*	i	i	i
CC(=O)Nc1ccc(Sc2ncccc2C(=O)Nc2ccc(OC(F)(F)F)cc2)cn1	i	-10*	i	i	i	i	i	i	i
O=C(NCc1ccccc1)c1c[nH]c2cc3c(cc2c1=O)OCCO3	i	-5.47*	i	i	i	i	i	i	i
CN(C)S(=O)(=O)c1cccc(C(=O)NCCCn2ccnc2)c1	i	i	i	i	i	.	.	.	.
COC(=O)c1ccc(C(=O)OC)c(NC(=S)N2CCC(C(N)=O)CC2)c1	i	i	i	i	i	.	.	.	.
O=C(CCNC(=O)c1ccc(Br)cc1)NCc1ccncc1	i	-6.12*	i	i	i	i	i	i	i
COCC(=O)N1CCN(c2nc3ccccc3o2)CC1	i	-4.52*	i	i	i	i	i	i	i
CCN(CC)S(=O)(=O)c1ccc(=O)[nH]c1	i	i	i	i	i	.	.	.	.
SMILES	MrgX1 ag	MrgX1 antagonist	RGS4 pot	RGS4 inh	MrgX1 allo act	MrgX1 antag conf	HEK293 Ca flux	HEK293 Ca counter	HEK293 Ca cntr2
O=C(NC(=S)NNC(=O)c1ccc(Cl)cc1Cl)c1cccnc1	i	i	i	i	i	.	.	.	.
O=C(Cn1nnc(-c2ccccc2)n1)Nc1cccc(S(=O)(=O)N2CCOCC2)c1	i	-4.78*	i	i	i	69.9%*	i	i	i
CC12CCC(C(=O)N/N=C/c3ccc(O)cc3O)(OC1=O)C2(C)C (stereo not given)	i	i	i	i	i	.	.	.	.
CCc1ccc2c(c1)C(NC(C)=O)C(=O)N2CCN1CCOCC1 (stereo not given)	i	-9.72*	i	i	i	i	i	i	i
COc1cccc(OCCCOc2ccccc2C(C)C)c1	i	-6.89*	i	i	i	i	i	i	i
O=c1ccc(Oc2nc(N3CCCCC3)nc(N3CCCCC3)n2)n[nH]1	i	-5.47*	i	i	i	i	i	i	i
COc1cccc(N/C(N)=N/c2nc(C)cc(=O)[nH]2)c1	i	i	i	i	i	.	.	.	.
COc1ccc(-c2nc3ccccc3c(=O)n2CCOc2ccccc2C)cc1	i	-7.01*	i	i	i	i	i	i	i
Cc1ccc(C)c(OC(=O)c2cccnc2Cl)c1C	i	i	i	i	i	.	.	.	.
COc1ccc(-c2noc(CSc3nc(N)c(-c4ccccc4)c(=O)[nH]3)n2)cc1	i	-7.15*	i	i	i	75.2%*	i	i	i
CC(=O)c1sc(NC(=O)C2COc3ccccc3O2)nc1C (stereo not given)	i	i	i	i	i	.	.	.	.

Screening results as filed in PubChem BioAssay.
